CHOP inhibitor: inhibitors of CHOP promoter induction, primary screen, cell-based, unfolded protein response, luciferase reporter; inhibition, % at 10 µM; actives 3.8% (n = 220,000); CHO-K1 CHOP-promoter luciferase, tunicamycin-induced, 15-18 h;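 active = compounds that reduced the stress-induced luciferase reporter signal by more than about 70% of percent inhibition, limit read from the data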;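 also: 0% = tunicamycin plus vehicle and 100% = wells without tunicamycin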
HCV NS3 hel inh: inhibitors of HCV NS3 helicase, primary screen, biochemical, Cy5 molecular beacon fluorescence. NS3 helicase DNA unwinding. AID 1800, 2009. inhibition, % at 10.9 µM. Hepatitis C virus NS3 helicase. actives 0.56% (n = 290,000);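 active = inhibition above the mean of all tested compounds plus 3 SD, set per campaign, cut at about 35% in these data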;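 also: 0% = DMSO wells and 100% = thioflavine S control wells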
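Test system: hepatitis C virus NS3 helicase domain fragment enzyme. Also added: annealed dual-labelled DNA beacon duplex, ATP-started. Timing: 60 min unwinding reaction at 25 °C after ATP addition. Technique: Cy5 fluorescence. Measure: % inhibition of unwinding.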
CHOP UPR activ: activators of apoptotic CHOP UPR arm, primary screen, cell-based, CHO-CHOP luciferase reporter, luminescence, uHTS; UPR activation; percent of tunicamycin response over DMSO baseline; activation, % at 10 µM; actives 0.34% (n = 330,000);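 active = at 10 µM dose, activation of 40% or more, normalized to positive control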;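 also: 100% = tunicamycin at 10 µg/mL and 0% = DMSO alone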
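System: CHO-CHOP luciferase reporter cell line | Buffer or medium: F12 medium containing 10% fetal bovine serum | Doses: One dose, 10 µM in 0.5% DMSO | Times: 6 h compound exposure at 37 °C after overnight seeding | Signal: Luciferase luminescence | Read-out: % activation vs tunicamycin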
PfM18AAP inh-1: PfM18AAP inhibitors, malaria aminopeptidase, primary screen, biochemical, QFRET, recombinant enzyme. H-Glu-NHMec fluorogenic cleavage. inhibition, % at 7.35 µM. actives 1.2% (n = 290,000). AID 1822, 2009;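 active = inhibition above the campaign mean inhibition over all tested compounds plus 3 SD, cut at about 28% in these data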;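 also: 0% = plate median of test compound wells and 100% = 2 mM ZnCl2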
p97 inhibitor: inhibitors of human p97 ATPase, primary screen, biochemical; recombinant p97 ATPase, Kinase-Glo ATP luminescence, 3 h; inhibition, % at 8 µM; actives 0.42% (n = 220,000); in the data active = inhibition above about 15%;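 also: 0% = DMSO vehicle and 100% = wells lacking enzyme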
Target sequence (P55072 whole entry, looked up): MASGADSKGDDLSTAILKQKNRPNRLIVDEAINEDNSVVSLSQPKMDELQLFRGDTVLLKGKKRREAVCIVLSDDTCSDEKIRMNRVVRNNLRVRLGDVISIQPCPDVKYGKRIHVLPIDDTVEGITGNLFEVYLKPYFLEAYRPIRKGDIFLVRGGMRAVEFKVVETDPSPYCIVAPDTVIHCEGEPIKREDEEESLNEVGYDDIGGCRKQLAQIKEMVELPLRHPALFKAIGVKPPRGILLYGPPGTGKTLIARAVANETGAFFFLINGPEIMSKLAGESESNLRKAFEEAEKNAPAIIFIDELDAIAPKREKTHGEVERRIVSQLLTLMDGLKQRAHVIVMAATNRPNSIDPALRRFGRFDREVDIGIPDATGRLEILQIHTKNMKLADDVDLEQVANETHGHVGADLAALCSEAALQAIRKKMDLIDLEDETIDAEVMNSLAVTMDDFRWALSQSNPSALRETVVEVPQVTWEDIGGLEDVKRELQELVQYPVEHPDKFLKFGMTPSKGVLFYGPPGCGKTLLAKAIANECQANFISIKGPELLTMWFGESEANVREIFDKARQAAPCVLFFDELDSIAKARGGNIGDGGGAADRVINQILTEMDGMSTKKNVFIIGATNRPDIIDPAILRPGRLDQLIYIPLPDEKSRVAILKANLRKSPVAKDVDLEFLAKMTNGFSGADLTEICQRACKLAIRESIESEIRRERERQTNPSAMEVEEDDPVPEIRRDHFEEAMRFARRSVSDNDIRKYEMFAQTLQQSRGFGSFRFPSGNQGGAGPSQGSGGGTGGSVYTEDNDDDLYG
XBP1 UPR activ: activators of adaptive XBP1 UPR arm, primary screen, cell-based, CHO-XBP1 luciferase reporter, luminescence, uHTS | actives 0.33% (n = 330,000) | AID 463104, 2010 | IRE1-XBP1 UPR activation; percent of tunicamycin response, DMSO as zero | activation, % at 20 µM;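 active = versus positive control, 20 µM dose yields 30% or more activation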;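 also: 100% = tunicamycin at 10 µg/mL and 0% = DMSO only wells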
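Assay system: IRE1-XBP1 luciferase reporter CHO line. Input: 1000 cells/well. Buffer or medium: F12 with 10% serum. Doses: 20 µM, 1% DMSO. Times: overnight seeding at 37 °C, 6 h compound treatment at 37 °C. Technique: Steady-Glo luciferase glow luminescence, 10 min after reagent addition.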
PfM18AAP inh-2: PfM18AAP inhibitors, malaria aminopeptidase, confirmation, biochemical, QFRET, recombinant enzyme, triplicate; shares compounds with PfM18AAP inh-1; H-Glu-NHMec fluorogenic cleavage; inhibition, % at 7.35 µM; actives 28% (n = 2,400);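 active = mean inhibition over replicate wells above the hit cutoff set for the earlier primary screen, cut at about 29% in these data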;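 also: 0% = median of test compound wells and 100% = 2 mM ZnCl2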
CTSL1 confirm: cathepsin L1 inhibitors, retest, confirmation, counter-screen for PFM18AAP inhibitor project, biochemical, QFRET, triplicate; shares compounds with PfM18AAP inh-1; AID 2178, 2009; inhibition, % at 5.96 µM; 2,400 tested, under 10 active; purified cathepsin L1, Z-Leu-Arg-MCA fluorescence;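 active = average inhibition across replicates above the hit cutoff set in the earlier primary screen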;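 also: 0% = median of test compound wells and 100% = Z-Phe-Ala-diazomethylketone 1 µM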
Starred values were filed as active, the others as inactive; . = no result given. An excerpt weighted towards active compounds, which were near 4.5% of everything screened.

SMILES	CHOP inhibitor	HCV NS3 hel inh	CHOP UPR activ	PfM18AAP inh-1	p97 inhibitor	XBP1 UPR activ	PfM18AAP inh-2	CTSL1 confirm
Cc1[nH]c(C)c(S(=O)(=O)NCc2ccc(Cl)cc2)c1C(=O)N1CCCC1	.	6	2	-11	.	-3	.	.
Cc1c(N(C)S(=O)(=O)c2cc(C(=O)NCC3CCCO3)ccc2Cl)c(=O)n(-c2ccccc2)n1C (centres undefined)	.	.	-2	.	.	-1	.	.
O=C(O)/C=C/C(=O)Nc1ccc(C2(c3ccc(NC(=O)/C=C/C(=O)O)cc3)c3ccccc3-c3ccccc32)cc1	.	-3	2	8	.	-3	.	.
COc1ccc2oc(C(=O)Nc3ccc(S(=O)(=O)N(C)C4CCN(C)CC4)cc3)c(C)c2c1	.	-49	2	2	.	-1	.	.
CC(=O)Nc1ccc(C23CC4CC(CC(C4)C2)C3)cc1	.	-14	4	7	.	4	.	.
O=C(NNC(=O)c1ccc(Cl)cc1Cl)Nc1ccccc1	54	14	-2	2	-5	-3	.	.
CC(=O)/C(=N\Nc1ccc(C)cc1)N1CCOCC1	-8	-1	-1	55*	-1	0	-46	6
COc1cc(/C=C2/C(=O)ON=C2C)cc(Cl)c1O	.	17	0	32*	.	-4	11	0
COc1ccccc1N1CCN(C(=S)Nc2ccc(S(=O)(=O)N3CCOCC3)cc2)CC1	59	-12	1	32*	4	0	-48	2
Cc1cc(C)c2nc(NNC(=O)c3ccc(S(=O)(=O)N4CCCCC4)cc3)sc2c1	39	1	0	36*	-2	-2	-22	3
CC(C)Cc1ccc(C(C)C(=O)Nc2ccccc2O)cc1 (centres undefined)	55	4	1	-8	1	-1	.	.
CCN(CC)S(=O)(=O)c1ccc(NN)nc1	0	3	-1	45*	2	-1	41*	-2
Cc1ccc(NC(=O)Nn2cnnc2)cc1Cl	.	0	4	69*	.	-1	54*	-2
Cc1ccc(NCC(=O)Nc2c(C)n(C)n(-c3ccccc3)c2=O)cc1S(=O)(=O)N(C)C	4	2	0	1	-1	-1	.	.
CCc1nnc(N/N=C/c2cc(C)c(C)cc2C)n1N	.	0	1	40*	.	-3	-20	2
COc1ccc2cc(CO)c3cc(OC)c(OC)cc3c2c1	.	.	-1	.	.	3	.	.
CC(C)(C)N=Cc1c(O)ccc2oc3c(c12)CCCC3	.	32	2	33*	.	-1	-18	4
CC/C(=N\Nc1ccnc2cc(Cl)ccc12)c1ccc(O)cc1	.	-35	3	34*	.	-4	-27	2
CCOC(=O)c1ccc(N2CSC3=C(C#N)C(c4cccs4)CC(=O)N3C2)cc1 (centres undefined)	22	15	1	32*	6	3	-8	6
Nc1nc(Sc2ccc([N+](=O)[O-])cc2[N+](=O)[O-])n[nH]1	-8	7	-2	57*	-3	-4	56*	1
Cc1ccc(C(=O)N2CCN(CCNC(=O)C(=O)NCc3ccc(Cl)cc3)CC2)cc1	.	-10	1	-6	.	-2	.	.
CN(C)S(=O)(=O)c1cccc(-n2sc3ccccc3c2=O)c1	93*	25	4	43*	-5	-3	43*	2
Cc1cccc(N2CCN(C(=O)Cn3sc4nc(C)cc(C)c4c3=O)CC2C)c1 (centres undefined)	99*	1	22	49*	5	-4	17	-3
O=C(c1cnn(C(=O)c2ccccc2F)c1)c1ccccc1O	.	.	1	.	.	-2	.	.
N=c1sccn1CC(=O)Nc1cccc(S(=O)(=O)N2CCCCCC2)c1	17	9	1	-7	-2	-3	.	.
SMILES	CHOP inhibitor	HCV NS3 hel inh	CHOP UPR activ	PfM18AAP inh-1	p97 inhibitor	XBP1 UPR activ	PfM18AAP inh-2	CTSL1 confirm
COc1cc(C)c(NC(=O)C(=S)NCCc2ccccc2)cc1C	33	-10	1	48*	0	-4	4	4
Cc1ccc(N2C(=O)Nc3ccc(Br)cc3C2(O)C(=O)NCCN(C)C)cc1C (centres undefined)	.	20	0	12	.	-2	.	.
CC/C(CC(=O)C(F)(F)F)=N\NC(=O)/C(C#N)=C/N(C)C	7	8	-2	43*	6	-2	-54	8
CCOC(=O)c1ccc(NC(=O)c2sc3nc(N4CCOCC4)c4c(c3c2N)CCCC4)cc1	.	-2	2	42*	.	0	-17	-2
Cc1oc2cc(O)ccc2c(=O)c1Oc1ccccc1	0	2	-1	4	1	-5	.	.
O=C(CCCN1C(=O)/C(=C/c2cccc(Br)c2)SC1=S)Nc1ccccn1	5	0	-1	7	5	-1	.	.
O=S(=O)(Nc1ccc2c(c1)nc1n2CCN(Cc2ccccc2)C1)c1ccc(Cl)cc1	23	-18	0	-9	9	-4	.	.
CCc1ccc(NC(=S)Nn2cnnc2)cc1	11	18	0	76*	4	0	64*	1
Oc1ccc(/C=N/n2c(COc3ccccc3)n[nH]c2=S)cc1O	.	-3	1	53*	.	-1	20	-8
CCCCN(C(=O)c1ccc(S(=O)(=O)N(C)C)cc1)c1ccccc1	20	-16	-2	-6	3	-1	.	.
COc1cc(SC)ccc1C(=O)N1CCN(c2ccc(O)cc2)CC1	12	15	-1	37*	6	3	-10	-2
COC(=O)C1=C(C)N(C)C(=S)NC1c1c(OC)ccc2ccccc12 (centres undefined)	5	1	-1	2	6	-3	.	.
O=C(NNc1nc2cc3c(cc2s1)OCCO3)c1ccccc1	-4	5	5	54*	4	5	27	0
CCN1/C(=C\C(=S)Nc2ccccc2)Sc2ccccc21	-26	-13	4	41*	4	6	15	2
